Data set [1] deals with T1, Toll-like receptor 4 (Homo sapiens, UniProt O00206). In words: Antagonist activity at human TLR4 expressed in LPS-stimulated HEK293 cells co-expressing MD-2 and CD14 after 2 hrs by SEAP assay.
A further data set deals with HEK293. Put plainly: Cytotoxicity against HEK293 cells after 24 hrs by flow cytometry. It counts as cell-based. The note with it: human, hek293, 24 h. The procedure, abridged:
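HEK293 cells were cultured for 24 h with compound at 100 or 200 µM, with DMSO as control. Cells were then harvested and stained with propidium iodide to count dead cells. Solubility in RPMI 1640 was first checked by light microscopy for precipitation.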
(Flow cytometry measures light scatter and fluorescence of single cells or particles in a stream.)

For the next data set, the system named is PBMC. Put plainly: Inhibition of TNFalpha secretion in human PBMC preincubated at 100 uM for 2 hrs before LPS challenge measured after 48 hrs by ELISA. It counts as functional. The procedure, abridged: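 PBMCs were isolated from healthy volunteer blood and pre-incubated with compound for 2 h. They were then challenged with LPS for 48 h, with TAK-242 as positive control. Supernatant TNF-α was measured by ELISA, and significance was tested by unpaired t tests.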
(In general: ELISA stands for enzyme-linked immunosorbent assay.)

The target in data set [2] is T1, Toll-like receptor 4. In words: Antagonist activity at human TLR4 expressed in LPS-stimulated HEK293 cells co-expressing MDM2 and CD14 after 2 hrs by SEAP assay. It counts as cell-based. Conditions: in the assay text read “MD-2” for “MDM2”. The method, boiled down: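 HEK-Blue hTLR4 cells (HEK293 co-transfected with human TLR4, MD-2, CD14 and an inducible SEAP reporter) were cultured per provider instructions. They were pre-incubated with compound at various concentrations for 2 h at 37 C, then challenged with LPS for 20 h. Supernatant SEAP was read colorimetrically, and IC50 was calculated from the decrease in absorbance.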

For data set [3], the target named is T1, Toll-like receptor 4. In words: Binding affinity to human recombinant TLR4 up to 320 uM by SPR method. The procedure, abridged:
(§1)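 Recombinant human TLR4 was amine-coupled to a CM5 chip at about 8000 RU. Titration was run at 25 °C in PBS pH 7.4 with 2% DMSO, at 0, 5, 10, 20, 40, 80 (repeated at the end), 160 and 320 µM. Each injection lasted 1 min and dissociation was followed for 30 s. The response at the end of association was plotted against concentration.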
In general terms: Surface plasmon resonance follows binding to a sensor surface in real time, without labels.

The target in data set [4] is T1, Toll-like receptor 4. Put plainly: Binding affinity to human recombinant TLR4 at >320 uM by SPR method. The procedure, abridged: as §1
Data set [5] has as its target T1, Toll-like receptor 4. In words: Binding affinity to human recombinant TLR4 at 20 uM by SPR method. The procedure, abridged: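 Recombinant human TLR4 was amine-coupled to a CM5 chip at about 8000 RU, with a reference flow cell. Runs were at 25 °C in PBS pH 7.4 plus 2% DMSO running buffer. Compounds were injected at 20 and 200 µM for 1 min, and dissociation was monitored for 30 s. Responses were compared against buffer injection, with no regeneration.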

Activity calls are given as the source filed them. The calls are words filed in the database; no cut-off is given here.

From ChEMBL document CHEMBL3085658, “Novel toll-like receptor 4 (TLR4) antagonists identified by structure- and ligand-based virtual screening” (Eur J Med Chem, 2013) come the findings set out here.

For orientation: IC50 means the concentration that gives 50% inhibition. As usually defined, the inhibition is how much of the control response was suppressed. High values mean a strong effect, low ones a weak effect.

T1 sequence (O00206 whole entry): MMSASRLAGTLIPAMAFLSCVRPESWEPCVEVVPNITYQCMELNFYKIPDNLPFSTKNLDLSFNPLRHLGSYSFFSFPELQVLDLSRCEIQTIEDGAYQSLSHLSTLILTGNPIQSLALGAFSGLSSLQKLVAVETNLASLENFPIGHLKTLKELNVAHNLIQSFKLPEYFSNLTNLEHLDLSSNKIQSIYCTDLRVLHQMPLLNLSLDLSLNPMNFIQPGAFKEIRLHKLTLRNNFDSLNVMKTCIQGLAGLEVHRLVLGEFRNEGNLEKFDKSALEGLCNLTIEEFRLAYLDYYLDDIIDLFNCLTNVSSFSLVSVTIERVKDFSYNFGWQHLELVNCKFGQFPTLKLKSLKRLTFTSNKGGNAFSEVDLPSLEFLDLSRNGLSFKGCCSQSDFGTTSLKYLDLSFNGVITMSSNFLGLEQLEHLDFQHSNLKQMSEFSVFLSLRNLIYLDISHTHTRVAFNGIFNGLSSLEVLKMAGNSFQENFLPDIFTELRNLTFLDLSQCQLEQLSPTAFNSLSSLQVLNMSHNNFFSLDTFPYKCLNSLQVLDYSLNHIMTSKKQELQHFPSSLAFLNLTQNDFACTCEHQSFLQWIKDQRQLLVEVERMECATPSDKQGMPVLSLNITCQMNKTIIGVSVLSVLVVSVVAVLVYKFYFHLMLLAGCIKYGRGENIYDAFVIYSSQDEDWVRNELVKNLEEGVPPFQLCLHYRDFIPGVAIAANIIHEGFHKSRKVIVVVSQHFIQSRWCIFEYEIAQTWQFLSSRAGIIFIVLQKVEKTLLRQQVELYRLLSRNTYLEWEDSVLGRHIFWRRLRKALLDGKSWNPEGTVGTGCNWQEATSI

Consider `COc1ccccc1CNC(=O)c1ccccc1NS(=O)(=O)c1ccc2[nH]c(=O)[nH]c2c1`, for which the 50% inhibitory concentration (IC50) result against Toll-like receptor 4 [1] was “ND(Insoluble)”.
Still for that read-out and setting: under `O=C(NCCNC(=O)c1cc2ccccc2[nH]1)C(=O)NCc1ccc2c(c1)OCO2` stands “Not Active”.
On the same count and under the same terms, under `CC(C)c1ccc(NC(=O)CCc2csc(NC(=O)c3ccc[nH]c3=O)n2)cc1` stands “ND(Insoluble)”.
Regarding `O=C(NCCNc1ccc(Nc2ccccn2)nn1)Nc1ccccc1F`, the 50% inhibitory concentration (IC50) entry at Toll-like receptor 4 [1] is given as “Not Active”.
The same measure, in the same setting: with `CN(CC(=O)Nc1cccc(F)c1)Cc1nc2scc(-c3ccc(F)cc3)c2c(=O)[nH]1` the entry was “ND(Insoluble)”; with `C[C@H](Sc1nc2scc(-c3cccs3)c2c(=O)[nH]1)C(=O)NC(=O)NC1CCCCC1`, “ND(Insoluble)”.
Take `O=c1[nH]c(CN2CCC[C@@H]2c2ccc3c(c2)OCCCO3)nc2scc(-c3ccccc3)c12`: the IC50 result at Toll-like receptor 4 [1] is given as “ND(Insoluble)”.
On the same count and under the same terms, under `COc1ccc(OC[C@H](O)CN2CCc3ccccc3C2)cc1` stands “ND(Insoluble)”.
Turning to `O=C(CSCC(=O)Nc1ccccc1)NNC(=O)Nc1ccc(Cl)cc1`, the IC50 result against Toll-like receptor 4 [1] is reported as “ND(Insoluble)”.
As for `Cc1ccc(Cn2cc(C(=O)NNC(=O)Nc3ccc4c(c3)OCO4)ccc2=O)cc1`, the IC50 result at Toll-like receptor 4 [1] is given as “ND(Insoluble)”.
On to `O=C(CSCC(=O)Nc1ccccc1)NNC(=O)Nc1ccccc1`, for which the IC50 result on Toll-like receptor 4 [1] was “ND(Insoluble)”.
On to `CCN1CCN(CCNC(=O)[C@H](C)C2CCN(C(=O)c3cc4cc(Cl)ccc4[nH]3)CC2)CC1`, for which, on Toll-like receptor 4 [1], the half-inhibitory concentration (IC50) result is on record as “ND(Insoluble)”.
Still for that read-out and setting: under `COc1ccc(NC(=O)CN(C)C(=O)c2cc(-c3ccc(C)s3)[nH]n2)cc1` stands “ND(Insoluble)”; under `COC(=O)c1ccc(/C=N/NC(=O)c2cc(-c3cccc([N+](=O)[O-])c3)[nH]n2)cc1`, “ND(Insoluble)”.
Take `CC(C)(C)[C@H]1CCc2c(sc3nc(CCC(=O)NCc4ccc5c(c4)OCO5)[nH]c(=O)c23)C1`: at Toll-like receptor 4 [1], the 50% inhibitory concentration (IC50) result is recorded as “ND(Insoluble)”.
With `Nc1nc(CSc2nnc(Cc3ccccc3F)n2N)nc(Nc2ccc(Cl)cc2)n1`, the half-inhibitory concentration (IC50) result against Toll-like receptor 4 [1] is on record as “Not Active”.
Turning to `CC(C)(C)[C@@H]1CCc2c(sc3nc(CCC(=O)N4CCN(c5ccccn5)CC4)[nH]c(=O)c23)C1`, the IC50 entry at Toll-like receptor 4 [1] is given as “ND(Insoluble)”.
The same measure, in the same setting: under `O=C(CCc1nc(O)c2c3c(sc2n1)CCCC3)NCC(=O)Nc1ccccc1Br` stands “ND(Insoluble)”.
Same read-out and setting: under `Cc1nn(Cc2ccccc2Cl)c(C)c1CN(C)C(=O)/C=C/c1cccs1` stands “Not Active”.
Regarding `COc1ccc(OC[C@H](O)CN(C)C(=O)c2ccc(Cl)cc2)cc1`, the Activity result with HEK293 is “Toxic”.
Take `Cc1nn(Cc2ccccc2Cl)c(C)c1CN(C)CCn1nc2ccccn2c1=O`: at Toll-like receptor 4 [1], the IC50 entry is on record as “Not Active”.
In the case of `CN(Cc1nc2ccccc2s1)C[C@@H](O)COc1ccc(F)cc1`, on Toll-like receptor 4 [1], the IC50 entry is listed as “Not Active”.
On the same count and under the same terms, with `Cc1nn(Cc2ccccc2Cl)c(C)c1CN(C)C(=O)/C=C/c1ccc2c(c1)OCO2` the entry was “Not Active”.
Same read-out and setting: with `O=C(CSc1nnc(-c2ccc3c(c2)OCCO3)c(O)n1)Nc1ccc(F)c(F)c1` the entry was “ND(Insoluble)”.
Turning to `O=C(CCc1nc2sc3c(c2c(=O)[nH]1)CCCC3)NCc1nc2ccccc2[nH]1`, at Toll-like receptor 4 [1], the half-inhibitory concentration (IC50) result is reported as “ND(Insoluble)”.
Same read-out and setting: under `Cc1ncc(CN(C)C[C@@H](O)COc2ccc(F)cc2)s1` stands “ND(Insoluble)”; under `C[C@H](SCc1nc2scc(-c3ccccc3)c2c(=O)[nH]1)C(=O)NCc1nc2ccccc2[nH]1`, “ND(Insoluble)”.
With `CCN(CC(=O)Nc1ccc2c(c1)OCCO2)Cc1nc2scc(-c3ccc(C)s3)c2c(=O)[nH]1`, the IC50 entry against Toll-like receptor 4 [1] is on record as “ND(Insoluble)”.
In the data set with PBMC, `Cc1ccccc1Nc1nc(N)nc(CN2CCC[C@@H]2c2nc3ccccc3s2)n1` came in with an inhibition at 100 µM of 80.8%. The compound also showed an IC50 against Toll-like receptor 4 [2] of 64.1 µM.
On to `Cc1cccc(NC(=O)CNC(=O)CCc2nc(O)c3c4c(sc3n2)CCCC4)c1C`, for which, on Toll-like receptor 4 [1], the half-inhibitory concentration (IC50) entry is given as “ND(Insoluble)”.
The same measure, in the same setting: with `N#Cc1ccc(OC[C@H](O)CNCc2nc3ccccc3s2)cc1` the entry was “Not Active”; with `C[C@@H](SCc1nc2scc(-c3ccccc3)c2c(=O)[nH]1)C(=O)Nc1ccc2c(c1)OCO2`, “Not Active”.
For `COc1ccc(O)c(C(=O)c2cnc(/N=C(\N)Nc3ccc(F)cc3)nc2)c1`, the outcome at Toll-like receptor 4 [3] and on Toll-like receptor 4 [5] was Active. The inhibition at 100 µM in the data set on PBMC came to 87.4%. The IC50 at Toll-like receptor 4 [2] came out at 16.6 µM. On Toll-like receptor 4 [4], the result was inactive.
Take `CN(CC(=O)Nc1ccc(Cl)c(Cl)c1)Cc1nc2scc(-c3ccc(F)cc3)c2c(=O)[nH]1`: the IC50 result at Toll-like receptor 4 [1] was “ND(Insoluble)”.
On the same count and under the same terms, with `Cc1nn(-c2ccccc2)c(C)c1CN(C)C[C@@H](O)Cn1cccn1` the entry was “Not Active”.
The same measure, in the same setting: under `N=C(NC1=N[C@@H](CC(=O)Nc2ccc(Cl)cc2)C(O)=N1)Nc1ccccc1` stands “Not Active”.
As to `O=C(CSc1nnc(-c2ccc3c(c2)OCCO3)c(O)n1)Nc1ccc(F)cc1`, the IC50 result at Toll-like receptor 4 [1] is given as “ND(Insoluble)”.
For `COc1ccc(NC(=N)Nc2nc(C)c(Cc3ccccc3)c(O)n2)cc1`, the IC50 result on Toll-like receptor 4 [1] is given as “ND(Insoluble)”.
Regarding `CN(CC(=O)Nc1ccc(N2CCOCC2)cc1)Cc1nc2scc(-c3ccccc3)c2c(=O)[nH]1`, the inhibition at 100 µM in the data set on PBMC came to 93.3%. The compound also showed an IC50 against Toll-like receptor 4 [2] of 168 µM.
As to `Cc1ccccc1NC(=O)NCCNc1ccc(Nc2ccccn2)nn1`, the Activity entry in the data set on HEK293 is on record as “Toxic”.
As to `O=C(CN1CCC[C@H]1c1nc2ccccc2s1)c1c[nH]c(C(=O)N2CCCC2)c1`, the Activity result in the data set on HEK293 is “Toxic”.
As to `Cc1cc([C@@H]2CCCN2C[C@H](O)COc2ccc(Cl)cc2)on1`, in the data set on HEK293, the Activity result was “Toxic”.
As to `Cc1ccc(C(=O)Nc2c(N)nc(SCC(=O)NCc3ccc4c(c3)OCO4)[nH]c2=O)cc1`, at Toll-like receptor 4 [1], the half-inhibitory concentration (IC50) result was “ND(Insoluble)”.
The same measure, in the same setting: under `N/C(=N\C(=O)c1ccc(-c2ccccc2)cc1)Nc1nc2ccccc2o1` stands “ND(Insoluble)”; under `COc1cccc(NC(=O)/C=C(\C)NNC(=O)c2ccc(-c3ccccc3)cc2)c1`, “ND(Insoluble)”.
